# Results collected from several papers.
# Protocols differ between the studies behind these lines.
# PIK3CA M1043I: Phosphatidylinositol 4,5-bisphosphate 3-kinase catalytic subunit alpha isoform (PIK3CA, Homo sapiens, UniProt P42336, M1043I)
# PIK3CA Q546K: Phosphatidylinositol 4,5-bisphosphate 3-kinase catalytic subunit alpha isoform (PIK3CA, Homo sapiens, UniProt P42336, Q546K)
# PIK3CA H1047Y: Phosphatidylinositol 4,5-bisphosphate 3-kinase catalytic subunit alpha isoform (PIK3CA, Homo sapiens, UniProt P42336, H1047Y)
# PIK3CA E545K: Phosphatidylinositol 4,5-bisphosphate 3-kinase catalytic subunit alpha isoform (PIK3CA, Homo sapiens, UniProt P42336, E545K)
# PIK3CA H1047L: Phosphatidylinositol 4,5-bisphosphate 3-kinase catalytic subunit alpha isoform (PIK3CA, Homo sapiens, UniProt P42336, H1047L)
# PIK3CA I800L: Phosphatidylinositol 4,5-bisphosphate 3-kinase catalytic subunit alpha isoform (PIK3CA, Homo sapiens, UniProt P42336, I800L)
# PIK3CA E542K: Phosphatidylinositol 4,5-bisphosphate 3-kinase catalytic subunit alpha isoform (PIK3CA, Homo sapiens, UniProt P42336, E542K)
# PIK3CA C420R: Phosphatidylinositol 4,5-bisphosphate 3-kinase catalytic subunit alpha isoform (PIK3CA, Homo sapiens, UniProt P42336, C420R)
# PIK3CA: Phosphatidylinositol 4,5-bisphosphate 3-kinase catalytic subunit alpha isoform (PIK3CA, Homo sapiens, UniProt P42336)
SMILES,target,effect on,technique,concentration,remaining binding
O=C(c1ccc(Nc2ncc(Cl)c(-c3cc4ccccc4s3)n2)cc1)N1CCC(N2CCCC2)CC1,PIK3CA M1043I,binding,competition with immobilised ligand,1 µM,62%
CN(C)c1ncc(F)c(-c2cnn3ncccc23)n1,PIK3CA Q546K,binding,,1 µM,86%
O=C(NCC1CCOCC1)c1n[nH]cc1NC(=O)c1c(F)cccc1F,PIK3CA M1043I,binding,competition with immobilised ligand,1 µM,100%
CCc1ccccc1C(=O)Nc1n[nH]c2c(C)c(F)c(C3C(C#N)=C(C)N(C)C(C)=C3C#N)cc12,PIK3CA H1047Y,cell-free assay,competition with immobilised ligand,1 µM,77%
CCN1CCN(Cc2ccc(C(=O)Nc3ccc(C)c(Oc4ccc5c(c4)CC(=O)N5)c3)cc2C(F)(F)F)CC1,PIK3CA E545K,binding,competition with immobilised ligand,1 µM,93%
Nc1cnc(N2CCc3cc(S(=O)(=O)Nc4c(F)cc(Cl)cc4F)cc(N4CCCC4=O)c32)nc1,PIK3CA H1047L,cell-free assay,competition with immobilised ligand,1 µM,60%
C=CC(=O)N1CCC(C(=O)NCC(=O)N2CCN(c3nc(-c4cnc(N)nc4C(F)F)nc(N4CCOCC4)n3)CC2)CC1,PIK3CA I800L,binding,competition with immobilised ligand,1 µM,0%
Cc1cnc(Nc2ccc(C(=O)N3CCC(N4CCCC4)CC3)cc2)nc1-c1cc2ccccc2s1,PIK3CA I800L,binding,competition with immobilised ligand,1 µM,100%
COc1cnc(Nc2cccc(S(N)(=O)=O)c2)nc1N1CCN(c2ccccc2)C(=O)C1,PIK3CA E542K,binding,competition with immobilised ligand,1 µM,91%
Nc1ncc2c(n1)-c1c([nH]c3ccc(C#CC4CC4)cc13)CCCC2,PIK3CA I800L,binding,competition with immobilised ligand,1 µM,81%
c1cncc(-c2cccc(Nc3nccc(NC4CCCCC4)n3)c2)c1,PIK3CA M1043I,binding,competition with immobilised ligand,10 µM,84%
C[C@H]1CCN(c2nccc(-c3cnn4ncccc34)n2)C1,PIK3CA M1043I,binding,,1 µM,100%
FC(F)(F)c1ccc2c(c1)nc(-c1cccnc1)n2C1CC1,PIK3CA Q546K,cell-free assay,competition with immobilised ligand,1 µM,99%
O=C(c1ccc(Nc2ncc(Cl)c(-c3ccc(Cl)s3)n2)cc1)N1CCC(N2CCCC2)CC1,PIK3CA M1043I,binding,competition with immobilised ligand,1 µM,100%
CN1CCN(c2ccc(Nc3nccc(-c4cccc([N+](=O)[O-])c4)n3)cc2C(F)(F)F)CC1,PIK3CA H1047Y,binding,,10 µM,27%
CC(=O)C1=C(C)N(c2cccc(C(F)(F)F)c2)C(=O)N[C@@H]1c1ccc(C#N)nc1,PIK3CA H1047L,cell-free assay,competition with immobilised ligand,1 µM,69%
CNC(=O)[C@@H]1CC[C@@H](n2c(-c3ccc4cnccc4c3)nc3ccc(C(=O)NCc4cccc(C(N)=O)c4)cc32)C1,PIK3CA M1043I,binding,competition with immobilised ligand,1 µM,79%
O=C(NCCCN1CCOCC1)c1ccc(Nc2nccc(-c3cc4ccccc4s3)n2)cc1,PIK3CA H1047Y,binding,competition with immobilised ligand,1 µM,73%
O=C(Nc1c[nH]nc1C(=O)NC1CCNCC1)c1cc(F)cc(F)c1,PIK3CA E545K,binding,competition with immobilised ligand,1 µM,64%
C[C@@H](c1ccc(-n2cnc3c(N)ncnc32)cc1)N1CCc2nn(C)c(Cc3ccccc3)c2C1=O,PIK3CA C420R,binding,competition with immobilised ligand,0.1 µM,98%
O=C(NCCCN1CCOCC1)c1ccc(Nc2ncc(Cl)c(-c3ccc(Cl)s3)n2)cc1,PIK3CA Q546K,binding,competition with immobilised ligand,1 µM,100%
CC1CCCN1c1nccc(-c2cnn3ncccc23)n1 (stereo not shown),PIK3CA C420R,binding,,1 µM,72%
Cc1cc(NC(=O)c2cccc(S(F)(F)(F)(F)F)c2)cc(-n2ccn3nc(-c4cccnc4)cc23)c1,PIK3CA C420R,cell-free assay,competition with immobilised ligand,1 µM,97.1%
CN(CCCC(F)(F)F)c1nccc(-c2cnn3ncccc23)n1,"Phosphatidylinositol 4,5-bisphosphate 3-kinase catalytic subunit alpha isoform (PIK3CA, Homo sapiens, UniProt P42336, E545A)",binding,,1 µM,100%
CO[C@@H](C)c1c(Nc2ccc([C@H](N(C)C(=O)C3CCS(=O)(=O)CC3)C(F)(F)F)cc2)cnc2cc(Cl)nn12,PIK3CA E545K,binding,competition with immobilised ligand,1 µM,48%
O=C(c1ccc(Nc2nccc(-c3cc4ccccc4s3)n2)cc1)N1CCC(N2CCCC2)CC1,PIK3CA M1043I,binding,competition with immobilised ligand,1 µM,81%
COc1cnc(Nc2cccc(S(N)(=O)=O)c2)nc1N1CCN(c2ccccc2)CC1,PIK3CA E542K,binding,competition with immobilised ligand,1 µM,93%
CN1CCN(c2ccc(Nc3nccc(-c4ccccc4)n3)cc2C(F)(F)F)CC1,PIK3CA E542K,binding,,10 µM,70%
Cc1cnn2ncc(-c3ccnc(N(C)C)n3)c2c1,PIK3CA,binding,,1 µM,100%
CCC(=O)N[C@H]1CC[C@@H](C(=O)N(C)c2ccc(-c3nc4ccccc4o3)cc2)C1,PIK3CA C420R,cell-free assay,competition with immobilised ligand,1 µM,92%
N[C@H]1CCN(c2nccc(-c3cnn4ncccc34)n2)C1,PIK3CA M1043I,binding,,1 µM,91%
COc1ncc2cc3ccccc3nc2c1C#N,PIK3CA M1043I,cell-free assay,competition with immobilised ligand,5 µM,100%
Cc1cc(C)c(-n2ccn3nc(-c4cccnc4)cc23)cc1NC(=O)c1cc(C#N)cc(S(F)(F)(F)(F)F)c1,PIK3CA H1047Y,cell-free assay,competition with immobilised ligand,0.1 µM,76.2%
c1cnn2ncc(-c3ccnc(N4CCC45COC5)n3)c2c1,PIK3CA,binding,,1 µM,79%
